The list shows a part of the results. Unmarked numbers belong to inactive results. The source made the active and inactive calls.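 How the source made its calls: active means inhibition above about 80% in every replicate, not just on average (limit read from the data); inconclusive means at least half of replicates past the limit, but not all; inactive means fewer than half of replicates past the limit.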
Experiment: luminescence inhibition in constitutive-on V. harveyi, confirmation, counter-screen for LuxS inhibitor project, strain BB721, luminescence readout (AID 2727)
Details: Vibrio harveyi BB721 luminescence, 9 h; at 7.5 µM; hits give high values
Summary of the method: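 Evaluation: Luminescence decrease marking disrupted downstream quorum sensing signalling | Assay system: V. harveyi BB721 bacterial culture | Amount: Bacterial culture diluted to starting OD600 of 0.0005 | Timing: 9 h exposure at 30 °C | Medium: AB (autoinducer bioassay) growth medium | Doses: 45 nL per well from 10 mM compound stock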

| Compound | inhibition |
| --- | --- |
| Cc1nn(CC(=O)Nc2ccc(F)cc2)c(=O)c2ccccc12 | 98.5% (active) |
| Cc1ccccc1NC(=O)CCOc1ccccc1 | 90.7% (active) |
| Cc1ccccc1C(=O)Nc1ccc(N2CCCCCC2)cc1 | 91.4% (active) |
| COC(=O)c1ccc(SCc2ccccc2)nc1 | 96.4% (active) |
| COc1ccc(/C(N)=N/OC(=O)Cc2ccccc2)cc1 | 93.6% (active) |
| CC(=O)c1cccc(OCc2cc(C(=O)NC(C)Cc3cccnc3)no2)c1 (stereo not drawn) | 92.4% (active) |
| Cc1ccc(NC(=O)C2CC2c2ccccc2)cc1 (stereo not drawn) | 94.8% (active) |
| N/C(=N\OC(=O)CCc1ccccc1)c1cccnc1 | 91.1% (active) |
| O=C(/C=C/c1ccc2c(c1)OCO2)NCc1ccc(F)cc1 | 94% (active) |
| COC(=O)C1CCN(C(=O)c2ccc3oc(Cc4ccc(Cl)cc4)nc3c2)CC1 | 95.6% (active) |
| Cc1ccc(Cc2nc(-c3cccc(C)c3)no2)cc1 | 92.5% (active) |
| Cc1cccc(CSc2ccc(-c3cccs3)nn2)c1 | 94.7% (active) |
| Cc1cc(CN(C)C(=O)c2cc(COc3ccc(C)c(C)c3)on2)n[nH]1 | 96% (active) |
| O=C(CCC(=O)c1cccs1)Nc1nc2ccccc2s1 | 97.5% (active) |
| O=C(Cn1cnc2ccccc2c1=O)Nc1cccc(S(=O)(=O)N2CCCCC2)c1 | 85.6% (active) |
| O=C(c1cc(-c2cccc(O)c2)on1)N1CCc2ccccc2C1 | 93.6% (active) |
| O=S(=O)(Nc1cccc(Oc2ccc(Cl)cc2)n1)c1ccc(F)cc1 | 99.6% (active) |

| Compound | inhibition |
| --- | --- |
| O=C(Nc1ccc(F)c(Cl)c1)C1CCN(S(=O)(=O)c2cccnc2)CC1 | 97.7% (active) |
| CC(C)(C)c1ccc(OC2=CS(=O)(=O)c3ccccc32)cc1 | 92.5% (active) |
| CCOC(=O)c1nn(-c2cccc(C)c2)cc1C(=O)c1ccccc1 | 87.7% (active) |
| O=C(COC(=O)C1CCCCC1)Nc1ccc([N+](=O)[O-])cc1 | 93.7% (active) |
| O=C(/C=C/c1ccc2c(c1)OCCO2)c1ccc(O)cc1 | 93.3% (active) |
| Cc1ccc(NS(=O)(=O)c2ccc3c(c2)NC(=O)CO3)cc1 | 92% (active) |
| CN(Cc1cnccn1)C(=O)c1cc(COc2cccc(C(F)(F)F)c2)on1 | 96% (active) |
| Cc1cc(C(=O)OCC(=O)Nc2ccc(F)c(F)c2)c(C)o1 | 97.5% (active) |
| CCOc1ccc(/C=N/NC(N)=S)cc1 | 92.7% (active) |
| Cc1ccc(Oc2cnn(-c3ccccc3)c(=O)c2Br)cc1 | 99.2% (active) |
| O=C(COc1ncnc2ccccc12)NC(=O)NCc1ccccc1 | 95.7% (active) |
| S=C(NCc1ccc(Cl)cc1)NC1CCCCC1 | 94.1% (active) |
| Cc1ccsc1C(=O)OCC(=O)c1cc2ccccc2o1 | 95.1% (active) |
| COc1cccc(NC(=O)NCc2ccc(F)cc2)c1 | 94.6% (active) |
| CC(CNc1ccc([N+](=O)[O-])cc1)NC(=O)c1ccccc1Br (stereo not drawn) | -4.57% |
| O=C1COc2ccc(S(=O)(=O)Nc3ccc(OC(F)(F)F)cc3)cc2N1 | 96.7% (active) |

Source: PubChem BioAssay AID2727 (Broad Institute, 2010)
